Where only a bound is given, the exact number is not on record here.

As a reminder, the IC50 is the midpoint of a concentration-inhibition curve.

In series [1] the target is Mitogen-activated protein kinase 8 (Homo sapiens, UniProt P45983). Description: Inhibition of JNK1.
For series [2], the system named is Rattus norvegicus. Description: Hemodynamic effect in anesthetized Sprague-Dawley rat assessed as decrease in mean arterial pressure at 10 mg/kg after 90 mins. Type of series: functional, Artery. Also on record: scale not given: the % may be the effect or the level left. The procedure, abridged: (§1)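 Inactin-anesthetized rats; femoral artery catheters for MAP, HR and blood sampling; femoral vein for dosing and saline; LV transducer catheter for LVP/dP/dt. PVR = MAP/PBF. After 30-min control period, vehicle (10% DMSO/PEG400, 1 mL/kg) or compound infused i.v. as three ascending doses, 3, 10, 30 mg/kg, each over 30 min. Changes versus time 0 baseline; mean of three animals.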

In series [3] the test system is Rattus norvegicus. In words: Hemodynamic effect in anesthetized Sprague-Dawley rat assessed as increase in cardiac contractility at 10 mg/kg after 90 mins. The class given is functional, Heart. The procedure, abridged: as §1
The subject of series [4] is Rattus norvegicus. In words: Hemodynamic effect in anesthetized Sprague-Dawley rat assessed as decrease in peripheral vascular resistance at 10 mg/kg after 90 mins. Also on record: scale not given: the % may be the effect or the level left. Type of series: functional. In short, it runs like this:
as §1

The nature of series [5]: Drug level in anesthetized Sprague-Dawley rat assessed end of infusion plasma concentration at 10 mg/kg after 90 mins. Conditions: iv. Type of series: ADME, organism-based. Also on record: dose 10 mg/kg. In short, it runs like this: as §1
Series [6] deals with Rattus norvegicus. Description: Hemodynamic effect in anesthetized Sprague-Dawley rat assessed as decrease in heart rate at 10 mg/kg after 90 mins. Type of series: functional. Also on record: scale not given: the % may be the effect or the level left. The procedure, abridged:
as §1

Mitogen-activated protein kinase 8, sequence (P45983 whole entry, the tested form may be a part): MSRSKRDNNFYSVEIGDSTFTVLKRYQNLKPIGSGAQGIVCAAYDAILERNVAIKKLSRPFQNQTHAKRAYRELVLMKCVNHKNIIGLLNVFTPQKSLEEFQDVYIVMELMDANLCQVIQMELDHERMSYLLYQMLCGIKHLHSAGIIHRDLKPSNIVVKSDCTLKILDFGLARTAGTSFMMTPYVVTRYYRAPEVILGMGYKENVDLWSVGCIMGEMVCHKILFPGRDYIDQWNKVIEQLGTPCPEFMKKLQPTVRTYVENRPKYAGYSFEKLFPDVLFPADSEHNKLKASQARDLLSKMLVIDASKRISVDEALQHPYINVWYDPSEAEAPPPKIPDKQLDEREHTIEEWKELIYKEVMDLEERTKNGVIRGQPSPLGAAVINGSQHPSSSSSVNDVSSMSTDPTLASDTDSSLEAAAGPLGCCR

For the compound `CCOc1nc(C(=O)NCc2cnccc2Cl)cc(N)c1C#N`, in series [1], the half-inhibitory concentration (IC50) was found to be 30 nM. The Activity is 23% in series [2] and under -15% in series [3].
In the case of `CCOc1nc(C(=O)NCc2ccc(S(C)(=O)=O)cc2)cc(N)c1Cl`, the Activity is on record as 51% in series [4], under 15% in series [6], 20% in series [2] and under 15% in series [3]. The concentration at 1.5 h in series [5] stood at 14700 ng/mL.
`CCCn1c(C2CCNCC2)nc(-c2ccc(Cl)c(Cl)c2)c1-c1ccnc(NC2CCCCC2)n1` had a concentration at 1.5 h in series [5] of 9000 ng/mL. The Activity in series [6] is 22%; in series [2] it was 30%.
Take `COc1cc[nH]c1/C=C1\C(=O)Nc2cccc(C#CC(O)c3ccc(OCCCN(C)C)cc3)c21` (stereo not drawn): the IC50 in series [1] was determined as 34 nM. Further, the Activity was 11% in series [6], 23% in series [2] and -20% in series [3].
`CCOc1nc(C(=O)NCCNc2ccc([N+](=O)[O-])cn2)cc(N)c1C#N`: 61 nM corresponded to half-maximal inhibition in series [1] (IC50). Moreover, the Activity is 20% in series [2] and 12% in series [3].
For `CCOc1nc(C(=O)NCc2ccc([S+]([O-])c3ccccc3)cc2)cc(N)c1C#N` (stereo not drawn), in that order: 50 nM, 24% and 24%.
Consider `CS(=O)(=O)c1ccc(CNC(=O)c2cc(N)c(C#N)c(NC3CCCC3)n2)cc1`, for which the concentration at 1.5 h in series [5] was found to be 10500 ng/mL. Further, the figures for the Activity in series [6], in series [2] and in series [3] were 6%, 18% and 13%, respectively.
With `CCOc1nc(C(=O)NCc2ccc(S(=O)(=O)c3ccccc3)cc2)cc(N)c1C#N`, the 50% inhibitory concentration (IC50) in series [1] was 130 nM. The Activity in series [6] came out at 11%; in series [2], 24%.
As for `CS(=O)(=O)c1ccc(CNC(=O)c2cc(N)c(C#N)c(OCC3CC3)n2)cc1`, the concentration at 1.5 h in series [5] stood at 8200 ng/mL. In series [2], the Activity is given as 24%.
`CC(C)Oc1nc(C(=O)N(C)Cc2ccc(S(C)(=O)=O)cc2)cc(N)c1C#N`: the Activity is recorded as 46% in series [4] and 41% in series [3]. For the same compound, in series [1], the IC50 stood at 6400 nM. The same compound showed a concentration at 1.5 h in series [5] of 23600 ng/mL.
In the case of `CC(C)Oc1nc(C(=O)NCc2ccc(S(C)(=O)=O)cc2)cc(O)c1C#N`, the IC50 in series [1] is over 10000 nM. Besides, the concentration at 1.5 h in series [5] came out at 39900 ng/mL. For the same compound, the Activity in series [2] is under 15%.
`CCOc1nc(C(=O)NCc2ccc(S(C)(=O)=O)cc2)cc(N)c1C#N`: the Activity in series [4] is 25%; in series [6], under 15%; in series [2], 41%; in series [3], under 15%. This compound also returned a concentration at 1.5 h in series [5] of 19300 ng/mL.
With `CS(=O)(=O)c1ccc(CNC(=O)c2cc(N)c(C#N)c(-c3ccsc3)n2)cc1`, the Activity in series [2] is listed as 23%.

For the origin of these results see ChEMBL document CHEMBL1138387, “Hemodynamic effects of potent and selective JNK inhibitors in anesthetized rats: implication for targeting protein kinases in metabolic diseases” (Bioorg Med Chem Lett, 2007).
